{"source": "ChEMBL document CHEMBL4138308", "about": "“Simultaneous Targeting of RGD-Integrins and Dual Murine Double Minute Proteins in Glioblastoma Multiforme” (J Med Chem, 2018)", "key": {"[1]": {"biological_target": "T1, Protein Mdm4 (Homo sapiens) (UniProt O15151)", "T1 sequence (whole entry)": "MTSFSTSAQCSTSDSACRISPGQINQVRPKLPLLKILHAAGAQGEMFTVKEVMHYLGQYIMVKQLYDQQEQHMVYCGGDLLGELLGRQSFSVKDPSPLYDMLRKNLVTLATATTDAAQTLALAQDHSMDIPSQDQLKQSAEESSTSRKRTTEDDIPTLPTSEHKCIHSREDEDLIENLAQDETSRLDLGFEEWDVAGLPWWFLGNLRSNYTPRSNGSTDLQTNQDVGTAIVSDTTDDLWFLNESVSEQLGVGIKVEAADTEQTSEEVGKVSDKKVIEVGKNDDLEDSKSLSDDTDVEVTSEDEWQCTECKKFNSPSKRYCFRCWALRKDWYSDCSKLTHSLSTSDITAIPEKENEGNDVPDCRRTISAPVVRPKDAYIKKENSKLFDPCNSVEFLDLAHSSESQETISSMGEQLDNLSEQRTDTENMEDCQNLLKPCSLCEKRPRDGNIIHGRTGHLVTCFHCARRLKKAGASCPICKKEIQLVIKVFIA", "assay": "Displacement of p53 from MDM4 in human SHSY-5Y cells at 100 uM incubated for 10 mins by sandwich ELISA method relative to control", "assay_type": "cell-based", "how_it_was_run": "(§1)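 Native complexes in cell lysates (U87MG for p53/MDM2; SHSY-5Y for p53/MDM4). Compound incubated with lysate 10 min at room temperature, then 90 min in wells precoated with anti-MDM2 or anti-MDM4; blocked with 1% BSA, anti-p53 (1:250) 90 min, HRP secondary 60 min, TMB read at 450 nm. Blanks lacked anti-p53. Mean of three determinations.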"}, "U-87 MG [2]": {"tested_on": "U-87 MG", "assay": "Anti-invasive activity in human U87MG cells at 10 uM after 24 hrs by transwell assay", "assay_type": "functional", "conditions": "U-87MG ATCC", "how_it_was_run": "(§2)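 U87MG cells suspended in serum-free medium (60,000 cells), treated at 10 μM (each agent at 10 μM when combined), placed in upper chamber of Matrigel-coated (0.32 mg/mL) transwell; lower chamber RPMI with 10% FBS. Invasion 24 h at 37 °C; cells on lower membrane surface fixed with p-formaldehyde, crystal violet stained, counted in five random fields per filter. Mean ± SEM vs DMSO control.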"}, "U-87 MG [3]": {"tested_on": "U-87 MG", "assay": "Anti-invasive activity in human U87MG cells at 10 uM after 24 hrs in presence of MDM2 inhibitor nutlin-3 and MDM4 inhibitor SJ-1722550 by transwell assay", "assay_type": "functional, cell-based", "conditions": "U-87MG ATCC", "how_it_was_run": "as §2"}, "[4]": {"biological_target": "T2, E3 ubiquitin-protein ligase Mdm2 (Homo sapiens, UniProt Q00987)", "assay": "Displacement of p53 from MDM2 in human U87MG cells at 100 uM incubated for 10 mins by sandwich ELISA method relative to control", "assay_type": "cell-based", "how_it_was_run": "as §1"}, "U-87 MG [5]": {"tested_on": "U-87 MG", "assay": "Antiproliferative activity against human U87MG cells at 100 nM after 72 hrs by MTS assay", "assay_type": "functional, cell-based", "conditions": "U-87MG ATCC", "how_it_was_run": "(§3)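 Cells seeded ~5000 cells/cm2, after 24 h medium replaced with compound in DMSO (DMSO 1% v/v in controls), alone or in combination at 100 nM each, or concentration series (U87MG 1–100 nM). 72 h exposure; proliferation read by MTS, expressed as % of DMSO control (mean ± SEM, N = 3); IC50 from sigmoid dose–response fit.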"}, "U-87 MG [6]": {"tested_on": "U-87 MG", "assay": "Antiproliferative activity against human U87MG cells at 100 nM after 72 hrs in presence of MDM2 inhibitor nutlin-3 by MTS assay", "assay_type": "functional, cell-based", "conditions": "U-87MG ATCC", "how_it_was_run": "as §3"}, "U-87 MG [7]": {"tested_on": "U-87 MG", "assay": "Antiproliferative activity against human U87MG cells at 100 nM after 72 hrs in presence of MDM2 inhibitor nutlin-3 and MDM4 inhibitor SJ-1722550 by MTS assay", "assay_type": "functional, cell-based", "conditions": "U-87MG ATCC", "how_it_was_run": "as §3"}, "Integrin alpha-V/beta-3": {"biological_target": "Integrin alpha-V/beta-3 (Homo sapiens, UniProt P05106+P06756)", "sequence (P05106 27-788 limits assumed)": "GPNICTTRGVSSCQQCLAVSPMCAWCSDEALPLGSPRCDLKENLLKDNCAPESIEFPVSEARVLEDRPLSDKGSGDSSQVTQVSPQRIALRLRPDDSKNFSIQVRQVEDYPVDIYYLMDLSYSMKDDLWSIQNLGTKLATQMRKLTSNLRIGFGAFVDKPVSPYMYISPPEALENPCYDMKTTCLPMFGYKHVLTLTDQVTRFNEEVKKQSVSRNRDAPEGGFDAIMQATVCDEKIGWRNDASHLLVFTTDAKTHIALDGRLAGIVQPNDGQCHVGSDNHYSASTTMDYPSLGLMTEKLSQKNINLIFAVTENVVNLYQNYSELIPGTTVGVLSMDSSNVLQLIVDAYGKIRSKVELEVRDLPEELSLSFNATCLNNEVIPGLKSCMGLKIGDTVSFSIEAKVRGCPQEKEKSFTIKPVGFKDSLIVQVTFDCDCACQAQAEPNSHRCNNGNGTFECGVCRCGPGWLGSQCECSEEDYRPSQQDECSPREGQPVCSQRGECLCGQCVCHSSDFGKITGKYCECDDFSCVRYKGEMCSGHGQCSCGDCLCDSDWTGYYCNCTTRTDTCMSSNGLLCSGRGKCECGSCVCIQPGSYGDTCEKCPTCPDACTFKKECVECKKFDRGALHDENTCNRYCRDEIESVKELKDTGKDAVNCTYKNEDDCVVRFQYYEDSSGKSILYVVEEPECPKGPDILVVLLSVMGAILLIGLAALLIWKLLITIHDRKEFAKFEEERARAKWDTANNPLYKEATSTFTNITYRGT", "sequence (P06756 31-889 limits assumed)": "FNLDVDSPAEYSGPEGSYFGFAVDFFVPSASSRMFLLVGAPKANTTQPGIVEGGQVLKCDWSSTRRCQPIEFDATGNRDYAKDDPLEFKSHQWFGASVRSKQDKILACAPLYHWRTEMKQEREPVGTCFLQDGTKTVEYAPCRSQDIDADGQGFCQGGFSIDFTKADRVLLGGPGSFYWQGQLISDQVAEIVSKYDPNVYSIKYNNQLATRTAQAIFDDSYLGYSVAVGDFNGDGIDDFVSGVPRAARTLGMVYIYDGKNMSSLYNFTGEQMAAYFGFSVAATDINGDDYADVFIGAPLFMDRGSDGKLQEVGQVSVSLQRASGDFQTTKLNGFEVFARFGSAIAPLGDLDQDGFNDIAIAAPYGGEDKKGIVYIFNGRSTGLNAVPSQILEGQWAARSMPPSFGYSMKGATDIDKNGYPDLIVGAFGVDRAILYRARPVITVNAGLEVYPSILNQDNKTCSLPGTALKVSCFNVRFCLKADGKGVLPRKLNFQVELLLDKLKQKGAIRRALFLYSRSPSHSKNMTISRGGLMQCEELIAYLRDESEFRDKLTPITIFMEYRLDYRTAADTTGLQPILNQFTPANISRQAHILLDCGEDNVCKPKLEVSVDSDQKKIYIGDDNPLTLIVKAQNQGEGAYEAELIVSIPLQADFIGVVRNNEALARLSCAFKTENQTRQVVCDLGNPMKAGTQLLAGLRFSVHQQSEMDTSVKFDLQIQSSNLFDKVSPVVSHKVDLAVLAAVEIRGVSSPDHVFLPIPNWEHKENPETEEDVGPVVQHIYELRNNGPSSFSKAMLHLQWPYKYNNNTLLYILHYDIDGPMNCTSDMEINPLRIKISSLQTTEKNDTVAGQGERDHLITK", "sequence (P06756 891-1048 limits assumed)": "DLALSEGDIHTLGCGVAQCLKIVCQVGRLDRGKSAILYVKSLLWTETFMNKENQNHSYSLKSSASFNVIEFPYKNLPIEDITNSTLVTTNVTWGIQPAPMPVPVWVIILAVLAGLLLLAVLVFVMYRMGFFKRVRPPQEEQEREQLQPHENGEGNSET", "assay": "Inhibition of vitronectin binding to human alphaVbeta3 integrin after 1 hr by ELISA", "assay_type": "protein-complex assay", "how_it_was_run": "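Plates coated overnight at 4 °C with vitronectin 1.0 μg/mL in carbonate buffer pH 9.6, blocked 1 h with TSB (Ca2+, Mg2+, Mn2+, 1% BSA). Soluble human αvβ3 (final 1.0 μg/mL) with inhibitor (final 0.128–400 nM) 1 h at room temperature; detection by anti-CD51/61 then peroxidase secondary, absorbance 405 nm. Duplicates; IC50 from curve inflection point; internal standard per plate.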"}, "Integrin alpha-5/beta-1": {"biological_target": "Integrin alpha-5/beta-1 (Homo sapiens, UniProt P05556+P08648)", "sequence (P05556 21-798 limits assumed)": "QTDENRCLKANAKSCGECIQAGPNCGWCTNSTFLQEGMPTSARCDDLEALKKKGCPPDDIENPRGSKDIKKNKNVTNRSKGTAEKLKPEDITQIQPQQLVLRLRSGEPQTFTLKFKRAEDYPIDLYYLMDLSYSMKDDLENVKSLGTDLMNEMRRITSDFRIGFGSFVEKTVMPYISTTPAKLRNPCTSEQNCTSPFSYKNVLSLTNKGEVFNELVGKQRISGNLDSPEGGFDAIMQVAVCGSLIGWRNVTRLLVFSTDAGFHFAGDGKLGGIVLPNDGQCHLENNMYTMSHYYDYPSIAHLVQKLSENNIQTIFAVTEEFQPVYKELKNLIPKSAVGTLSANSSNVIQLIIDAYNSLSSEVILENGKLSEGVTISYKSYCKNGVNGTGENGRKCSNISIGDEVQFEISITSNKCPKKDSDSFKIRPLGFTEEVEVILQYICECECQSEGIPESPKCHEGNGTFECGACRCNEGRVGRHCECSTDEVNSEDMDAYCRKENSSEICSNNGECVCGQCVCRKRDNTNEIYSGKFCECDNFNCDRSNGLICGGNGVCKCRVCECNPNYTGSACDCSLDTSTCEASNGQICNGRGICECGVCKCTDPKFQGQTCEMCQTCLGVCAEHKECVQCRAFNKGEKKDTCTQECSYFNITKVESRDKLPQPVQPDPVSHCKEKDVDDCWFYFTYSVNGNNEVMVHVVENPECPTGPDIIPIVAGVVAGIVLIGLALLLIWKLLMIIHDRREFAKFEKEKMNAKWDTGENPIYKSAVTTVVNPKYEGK", "sequence (P08648 42-894 limits assumed)": "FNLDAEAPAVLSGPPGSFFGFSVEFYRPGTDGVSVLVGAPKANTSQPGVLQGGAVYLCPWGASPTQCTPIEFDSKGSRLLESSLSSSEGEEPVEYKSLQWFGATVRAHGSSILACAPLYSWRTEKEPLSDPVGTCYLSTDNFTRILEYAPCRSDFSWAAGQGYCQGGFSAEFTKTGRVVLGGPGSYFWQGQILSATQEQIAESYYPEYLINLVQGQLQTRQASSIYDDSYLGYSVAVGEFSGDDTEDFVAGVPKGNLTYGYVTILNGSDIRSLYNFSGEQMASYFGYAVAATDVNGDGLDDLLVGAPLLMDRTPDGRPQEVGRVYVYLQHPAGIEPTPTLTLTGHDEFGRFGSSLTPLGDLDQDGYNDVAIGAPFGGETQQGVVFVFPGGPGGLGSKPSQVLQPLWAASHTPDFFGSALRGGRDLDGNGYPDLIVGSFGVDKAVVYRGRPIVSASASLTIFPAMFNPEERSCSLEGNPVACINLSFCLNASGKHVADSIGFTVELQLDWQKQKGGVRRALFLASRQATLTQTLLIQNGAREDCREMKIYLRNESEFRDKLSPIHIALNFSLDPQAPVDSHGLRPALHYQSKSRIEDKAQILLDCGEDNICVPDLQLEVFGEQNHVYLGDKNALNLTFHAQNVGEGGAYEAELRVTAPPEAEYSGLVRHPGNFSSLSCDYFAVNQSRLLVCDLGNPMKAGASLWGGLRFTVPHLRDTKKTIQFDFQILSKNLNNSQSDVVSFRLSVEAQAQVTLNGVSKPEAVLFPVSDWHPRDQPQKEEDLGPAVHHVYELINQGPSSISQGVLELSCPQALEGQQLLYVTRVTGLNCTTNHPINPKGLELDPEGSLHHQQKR", "sequence (P08648 895-1049 limits assumed)": "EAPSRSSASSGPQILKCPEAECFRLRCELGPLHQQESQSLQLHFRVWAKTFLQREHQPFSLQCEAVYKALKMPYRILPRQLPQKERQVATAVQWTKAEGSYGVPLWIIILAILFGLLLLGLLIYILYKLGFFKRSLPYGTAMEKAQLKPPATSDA", "assay": "Inhibition of fibronectin binding to soluble alpha5beta1 integrin (unknown origin) after 1 hr by ELISA", "assay_type": "protein-complex assay"}, "[8]": {"biological_target": "T2, E3 ubiquitin-protein ligase Mdm2", "assay": "Displacement of p53 from MDM2 in human U87MG cells incubated for 10 mins by sandwich ELISA method", "assay_type": "cell-based"}, "Protein Mdm4": {"biological_target": "T3, Protein Mdm4 (Homo sapiens, UniProt O15151)", "T3 sequence (O15151 whole entry)": "T1 sequence (whole entry)", "assay": "Displacement of p53 from MDM4 in human SHSY-5Y cells incubated for 10 mins by sandwich ELISA method", "assay_type": "cell-based"}}, "note": "Calls of active or inactive are those of the source. The rule behind the calls is not given here.", "data": [{"smiles": "CC(C)[C@H]1C(=O)N[C@@H](CCCNC(=N)N)C(=O)NCC(=O)N[C@@H](CC(=O)O)C(=O)N[C@H](Cc2ccccc2)C(=O)N1C", "values": [{"measurement": "inhibition", "setting": "[1]", "result": 2.6, "unit": "%"}, {"measurement": "Activity", "setting": "U-87 MG [2]", "result": "Active"}, {"measurement": "Activity", "setting": "U-87 MG [3]", "result": "Active"}, {"measurement": "inhibition", "setting": "[4]", "result": 14.1, "unit": "%"}, {"measurement": "Activity", "setting": "U-87 MG [5]", "result": "inactive"}, {"measurement": "Activity", "setting": "U-87 MG [6]", "result": "Active"}, {"measurement": "Activity", "setting": "U-87 MG [7]", "result": "Active"}]}, {"smiles": "C[C@@H](NC(=O)[C@H](CC(=O)O)NC(=O)CNC(=O)c1cccc(NC(=N)N)c1)c1ccccc1", "values": [{"measurement": "IC50", "setting": "Integrin alpha-V/beta-3", "result": 1.6, "unit": "nM"}, {"measurement": "IC50", "setting": "Integrin alpha-5/beta-1", "result": 45, "unit": "nM"}]}, {"smiles": "N=C(N)Nc1cccc(C(=O)NCC(=O)N[C@@H](CC(=O)O)C(=O)NCC(c2ccccc2)c2ccccc2)c1", "values": [{"measurement": "IC50", "setting": "[8]", "result": "> 1000", "unit": "nM"}, {"measurement": "IC50", "setting": "Integrin alpha-V/beta-3", "result": 0.91, "unit": "nM"}, {"measurement": "IC50", "setting": "Integrin alpha-5/beta-1", "result": 22, "unit": "nM"}]}, {"smiles": "N=C(N)Nc1cccc(C(=O)NCC(=O)N[C@@H](CC(=O)O)C(=O)NCc2ccccc2)c1", "values": [{"measurement": "IC50", "setting": "[8]", "result": "> 1000", "unit": "nM"}, {"measurement": "IC50", "setting": "Integrin alpha-V/beta-3", "result": 0.79, "unit": "nM"}, {"measurement": "IC50", "setting": "Integrin alpha-5/beta-1", "result": 31, "unit": "nM"}]}, {"smiles": "C[C@H](NC(=O)[C@H](CC(=O)O)NC(=O)CNC(=O)c1cccc(NC(=N)N)c1)c1ccccc1", "values": [{"measurement": "IC50", "setting": "Integrin alpha-V/beta-3", "result": 0.91, "unit": "nM"}, {"measurement": "IC50", "setting": "Integrin alpha-5/beta-1", "result": 20, "unit": "nM"}]}, {"smiles": "N=C(N)Nc1cccc(C(=O)NCC(=O)N[C@@H](CC(=O)O)C(=O)NCCc2ccc3ccccc3c2)c1", "values": [{"measurement": "IC50", "setting": "Integrin alpha-V/beta-3", "result": 2.2, "unit": "nM"}, {"measurement": "IC50", "setting": "Integrin alpha-5/beta-1", "result": 76, "unit": "nM"}]}, {"smiles": "COc1ccc(CNC(=O)[C@H](CC(=O)O)NC(=O)CNC(=O)c2cccc(NC(=N)N)c2)cc1", "values": [{"measurement": "IC50", "setting": "Protein Mdm4", "result": "> 1000", "unit": "nM"}, {"measurement": "IC50", "setting": "Integrin alpha-V/beta-3", "result": 1.2, "unit": "nM"}, {"measurement": "IC50", "setting": "Integrin alpha-5/beta-1", "result": 40, "unit": "nM"}]}, {"smiles": "N=C(N)Nc1cccc(C(=O)NCC(=O)N[C@@H](CC(=O)O)C(=O)Nc2cccc3ccccc23)c1", "values": [{"measurement": "IC50", "setting": "Integrin alpha-V/beta-3", "result": 4.5, "unit": "nM"}, {"measurement": "IC50", "setting": "Integrin alpha-5/beta-1", "result": 22, "unit": "nM"}]}]}
